High-throughput results deposited in PubChem by several laboratories.
MC4R antag cAMP: antagonists of human melanocortin 4 receptor (MC4R); MC4R-expressing cells, MTII-stimulated cAMP, LANCE TR-FRET; inhibition, % at 6.5 µM; hit rate 0.48% among 360,000;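 active means inhibition above its plate's cutoff, the mean of tested wells on that plate plus 3 SD, cut at about 29% in these data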;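 further: 0% = Melanotan II alone and 100% = Melanotan II plus saturating MCL0020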
Target sequence (P32245 whole entry, looked up): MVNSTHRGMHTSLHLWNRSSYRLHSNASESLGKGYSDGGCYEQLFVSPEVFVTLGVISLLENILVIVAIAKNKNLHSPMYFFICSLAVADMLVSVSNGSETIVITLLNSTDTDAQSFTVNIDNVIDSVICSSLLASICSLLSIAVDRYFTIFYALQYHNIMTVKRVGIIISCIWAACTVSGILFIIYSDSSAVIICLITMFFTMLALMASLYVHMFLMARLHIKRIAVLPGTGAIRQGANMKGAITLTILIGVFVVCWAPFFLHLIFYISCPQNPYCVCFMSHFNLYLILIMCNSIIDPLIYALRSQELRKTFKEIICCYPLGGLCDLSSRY
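Assay system: human MC4R-expressing U2OS cells; reagent: Melanotan II stimulation of cells; dosing: 6.5 µM single dose; timing: compound 30 min, challenge 1 h, detection 1 h; signal: TR-FRET cAMP assay; replicates: one well per compound, no replicates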
HGIII-sPLA2 inh: Inhibits HGIII-sPLA2 liposome hydrolysis, primary screen. Q9NZ20. QFRET BODIPY PC-A2 liposome hydrolysis, fluorescence. inhibition, % at 12.2 µM. hit rate 0.56% among 370,000;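 active means inhibition above mean plus 3 SD of compounds lying within the high and low control bounds, cut at about 19% in these data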;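 further: 0% = median of test compound wells and 100% = no enzyme DMSO wells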
MC4R ag barr: agonists of human melanocortin 4 receptor (MC4R) beta-arrestin; activation, % at 8.9 µM; P32245; U2OS MC4R beta-arrestin complementation, luminescence; percent of melanotan II response, DMSO zero; hit rate 0.98% among 360,000; AID 540308;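 active means activation above a per-plate cutoff, the mean activation of sample wells on that plate plus 3 SD, cut at about 8% in these data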
A1 inh: inhibitors of the anti-apoptotic protein A1, read as caspase activation. MEF A1-2A-BIM cells, Caspase-Glo 3/7 luminescence, 3 h; percent of clofoctol response, vehicle zero. caspase activation, % (test concentration not listed). hit rate 0.066% among 330,000. AID 2462;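 active means over half of replicate activation scores above 10%, or exactly half above 10 with the replicate mean above 10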
NTR1 agonist: activates human neurotensin receptor 1. P30989. hit rate 0.17% among 330,000. activation, % at 20 µM. NTR1-U2OS beta-arrestin-GFP spot imaging, agonist mode;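 active means activation at or above 40% of the spot to cytoplasm intensity ratio, with at least 20 cells analyzed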;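 further: 0% = DMSO without peptide and 100% = 100 nM NTR1 peptide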
Granule exo inh: blocks lytic granule exocytosis; hit rate 0.66% among 360,000; TALL-104 LAMP-1 surface exposure, flow cytometry; cells stimulated with thapsigargin and PMA; inhibition, % at 10 µM; AID 651702;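 active means inhibition above about 55%, limit read from the data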
* = called active by the depositor; . = no result given. Only some compounds are listed: those with a hit (about 2.5% of all), similar ones and a draw of the others.

SMILES	MC4R antag cAMP	HGIII-sPLA2 inh	MC4R ag barr	A1 inh	NTR1 agonist	Granule exo inh
CCOc1cc(CNC2CCCC2)c(Cl)cc1OCC(=O)Nc1ccccc1	-1.4	-6.2	-2.9	-0.8	0.5	-4.7
COc1ccc(NC(=O)c2cc3ccc(O)cc3o/c2=N\O)cc1	2.0	-17.1	-2.1	-6.5	5.3	65.8*
Cc1ccc(O)c(NC2=C(Cl)C(=O)N(Cc3ccccc3)C2=O)c1	2.2	-3.3	8.7*	.	.	14.8
CCN(CC)C(=O)c1csc([C@@H]2O[C@H](CO)[C@H](O)[C@H](O)[C@H]2O)n1	4.8	17.0	-0.7	.	.	5.3
Clc1ccc(-n2nnnc2-c2cnc(-c3ccncc3)nc2-c2cccs2)cc1	4.7	0.9	-1.5	0.0	-0.9	-0.5
O=C(CN(CCc1ccccc1)S(=O)(=O)c1ccc(Br)cc1)N/N=C/c1ccc2c(c1)OCO2	12.3	2.7	8.5*	0.1	25.6	0.0
CCCCOCCCNC(=O)C[C@H]1C[C@@]2(C(=O)OC)C(=C[C@H](COCc3ccccc3)O[C@@H]2C)N(Cc2ccc(Cl)cc2Cl)C1=O	.	-17.8	.	.	.	.
COc1ccc(NC(=O)C(=O)N/N=C\c2ccc(CNC(=O)C(=O)Nc3ccc(C)c(C)c3)o2)c(OC)c1	.	.	.	23.6*	7.7	.
Cc1ccccc1/C=N/n1c(COc2ccccc2)n[nH]c1=S	2.1	9.2	0.8	1.1	1.8	30.2
O=C(CCNC(=O)c1ccccc1Cl)Nc1cccc(C(F)(F)F)c1	1.6	-5.6	0.3	2.1	-0.8	3.8
COC(=O)c1cc2c(ccn2-c2ccc(F)cc2)n1CC(=O)C(C)(C)C	8.1	-13.8	-3.1	-0.8	0.1	32.1
O=C(CSS(=O)(=O)O)N1CCN(C(=O)c2ccoc2)CC1	-1.8	2.2	0.7	-0.1	-0.2	-5.9
C=CCOc1ccc(Br)cc1/C=C1/SC(=Nc2ccc(C(=O)O)cc2)NC1=O	23.9	0.1	-1.6	.	.	3.0
CCOC(=O)C1=C(C)NC(=O)NC1c1ccc(N(C)C)cc1 (stereo not given)	-5.5	2.6	-1.9	.	0.0	-2.2
O=C(Cc1ccccc1)N1CCC(Oc2cccnc2)CC1	.	2.5	.	.	.	.
N#CC1=C(N)NC(=S)C(C(N)=O)C1c1ccc(Cl)cc1Cl (stereo not given)	0.5	2.4	-3.7	0.7	0.9	99.4*
N=c1c(C(=O)NCc2ccco2)cc2c(=O)n3ccccc3nc2n1Cc1ccc(Cl)cc1	2.4	2.7	-2.6	0.5	3.9	63.5*
CCOc1cc(Br)cc(/C=C2\SC(=Nc3ccccc3)NC2=O)c1O	9.6	-38.2	10.2*	0.3	5.8	-4.2
CCn1c(C)c(C)c2cc(C(=O)NCCCN3CCCCC3C)ccc21 (stereo not given)	9.9	0.5	0.2	0.8	0.0	-2.6
COC(=O)C1CN(CC(C)C)CCS(=O)(=O)N1Cc1ccc(C(F)(F)F)cc1 (stereo not given)	.	4.5	.	.	.	.
Cc1ccc(NC(=O)NCCSc2ccc(C)cc2)cc1	11.9	-11.7	8.5*	-0.5	1.1	-3.7
O=C(Nc1ncc(Cc2ccc(SC(F)F)cc2)s1)c1ccc(OC(F)F)cc1	11.2	12.1	32.7*	0.0	5.5	0.6
Cc1cccc(OCC(=O)NCC(=O)N/N=C/c2cc(Br)cc(Br)c2O)c1	9.6	6.3	1.4	-0.3	52.3*	29.3
O=C(OCC12CC3CC(CC(C3)C1)C2)c1ccc(NCc2cc(O)ccc2O)cc1	0.6	29.1*	10.7*	.	.	1.4
Cc1ccc(CNC(=O)CSc2nc3c(sc4ccccc43)c(=O)n2CCCN2CCCC2)cc1	-2.6	-18.0	-1.1	-0.1	16.7	51.8
SMILES	MC4R antag cAMP	HGIII-sPLA2 inh	MC4R ag barr	A1 inh	NTR1 agonist	Granule exo inh
Cc1cc(SCC(=O)NC2CCCC2)nc2ccccc12	15.7	4.9	0.9	0.1	-0.7	-12.2
Cc1ccc(S(=O)(=O)n2nc(OC(=O)c3c(F)cccc3Cl)cc2N)cc1	13.4	-10.6	-2.1	0.5	-0.4	78.0*
Cc1c(C(=O)N/N=C/c2ccccc2Cl)[nH][nH]c1=O	.	2.1	.	.	.	.
Cc1cccc(/C=N/NC(=O)c2ccccc2OCc2cccc(Br)c2)n1	-4.1	-15.4	0.1	0.1	6.9	74.5*
O=C(NCC(c1ccccc1)c1ccccc1)[C@H](Cc1c[nH]c2ccccc12)NC1(C(=O)NC2CCCCC2)CCC1	.	-70.1	.	.	.	.
O=C(O)CC/C(=C\c1ccc(N2CCCC2)c([N+](=O)[O-])c1)c1nc2ccccc2s1	6.8	-32.4	-1.0	2.4	4.0	-2.7
COc1ccc(C2Nc3ccc4ccccc4c3-c3c2c(=O)oc2ccccc32)cc1 (stereo not given)	1.8	-14.1	6.7	8.7*	2.9	5.5
CCOc1ccc(/C=N/NC(=O)Cc2csc(Nc3cccc(C(F)(F)F)c3)n2)c(OCC)c1	13.1	-27.0	-1.1	0.0	16.4	68.2*
NC(=O)C1(N2CCCCC2)CCN(C(=S)Nc2ccc(F)cc2)CC1	-2.3	0.5	8.5*	2.4	0.5	-1.1
CC(=NNc1nc2ccccc2s1)c1ncccn1	2.9	-3.8	-2.8	.	.	102.3*
CCN(CC)CCN(C(=O)/C=C/c1cccs1)c1nc2ccc(F)cc2s1	3.1	7.7	-1.6	-0.6	5.5	38.8
CCOC(=O)c1ccc(N/C=C\C(=O)c2cccc(OC)c2)cc1	-6.3	-23.9	9.4*	-10.5	4.8	-1.9
CS(=O)(=O)c1ccc(S(=O)CC(=O)OCc2ccccc2)c([N+](=O)[O-])c1 (stereo not given)	14.0	-10.3	-4.2	.	.	96.9*
CCOc1ccc(N2C(=O)/C(=C/c3cccs3)N(CC(=O)OC)C2=S)cc1	3.9	-4.5	20.0*	1.2	1.2	2.3
N#Cc1ccc(-c2csc(NNC(=O)c3ccccc3)n2)cc1	1.9	38.9*	0.0	1.0	1.2	-7.8
COC(=O)c1ccccc1C(=O)c1cccc2ccccc12	5.3	2.5	-1.2	-2.0	1.2	-6.4
CCOc1cc(/C=C2\CN(CC)C/C(=C\c3ccc(O)c(OCC)c3)C2=O)ccc1O	1.6	-15.8	0.0	2.0	22.6	56.8*
Cc1c(C)c(C)c(C(=O)CCc2cccc(NC(=O)CCC(=O)O)c2)c(C)c1C	5.6	-9.2	-0.5	10.5*	3.0	-16.7
O=Cc1cccnc1SCc1ccccc1	-21.7	4.0	-0.4	-0.1	5.1	64.4*
COc1cc(OC)cc(C(=O)NC(=S)NNC(=O)[C@H]2C[C@@H]2c2ccccc2)c1	-0.7	-7.3	-3.7	0.2	1.8	0.6
NC(=O)c1ccccc1OCCOc1ccc(Br)cc1	11.7	-3.6	2.3	-0.3	-0.1	24.3
CNC(=O)c1c(N)sc2c1CCCCC2	.	.	.	0.1	-0.9	.
O=C(/C=C/c1ccc(OCCCF)cc1)N1CCOCC1	5.7	-1.3	-1.0	-2.7	0.1	-1.8
